Experiment [1] deals with Calf thymus DNA. Kind of experiment: Binding affinity to calf thymus DNA at 0.4 uM in 10 mM pH 7.4 Tris-Hcl buffer containing 0.1 mM EDTA and 40 mM NaCl by fluorescence spectroscopy. The class given is nucleic-acid assay. The note with it: Bos taurus. Put shortly:
(§1)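 CT DNA was in the same Tris/EDTA buffer with 40 mM NaCl. 0.4 μM ligand was titrated with preformed DNA, incubated 10 min at 20 °C, and excited at 300 or 330 nm. Kd and binding stoichiometry n came from the emission titration.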

A short description of experiment [2]: Binding affinity to human Hum21 [5'-G3(T2AG3)3-3'] G-quadruplex DNA at 5 uM in 10 mM pH 7.4 Tris-Hcl buffer containing 0.1 mM EDTA and 0.1 M NaCl by UV-Vis absorption sperctrometry.
The species entered for experiment [3] is Homo sapiens. The experiment is described as follows: Binding affinity to human Hum21 [5'-G3(T2AG3)3-3'] G-quadruplex DNA in 10 mM pH 7.4 Tris-Hcl buffer containing 0.1 mM EDTA and […] by CD spectroscopy.
A short description of experiment [4]: Displacement of thiazole orange from calf thymus double stranded DNA in presence of 10 mM pH 7.4 Tris-Hcl buffer containing 0.1 mM EDTA and […] by fluorescent intercalator displacement assay. Set-up: species or system Bos taurus.
Experiment [5] can be described thus: Selectivity index, ratio of Kd for calf thymus DNA to Kd for human Hum21 [5'-G3(T2AG3)3-3'] G-quadruplex DNA. In short, it runs like this: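 Selectivity is the ratio of fluorescence-titration Kd for CT DNA (Tris-HCl pH 7.4, 40 mM NaCl, 0.1 mM EDTA) to Kd for preformed Hum21 G4 DNA (Tris-HCl pH 7.4, 0.1 M NaCl/KCl, 0.1 mM EDTA).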
For experiment [6], the target named is T1, Telomerase reverse transcriptase (Homo sapiens, UniProt O14746). Kind of experiment: Inhibition of telomerase isolated form human A549 cells by TRAP-LIG assay.
The species entered for experiment [7] is Homo sapiens. Kind of experiment: Binding affinity to human Hum21 [5'-G3(T2AG3)3-3'] G-quadruplex DNA assessed as change in melting temperature in 10 mM pH 7.4 Tris-Hcl buffer containing 0.1 mM EDTA and 0.1 mM NaCl […] (reference value: 7 to 10 degC).
A short description of experiment [8]: Binding affinity to human Hum21 [5'-G3(T2AG3)3-3'] G-quadruplex DNA at 0.4 uM in 10 mM pH 7.4 Tris-Hcl buffer containing 0.1 mM EDTA and 0.1 mM NaCl by fluorescence spectroscopy.
Experiment [9] relates to Calf thymus DNA. Kind of experiment: Binding affinity to calf thymus DNA in 10 mM pH 7.4 Tris-Hcl buffer containing 0.1 mM EDTA and 40 mM NaCl by CD spectroscopy. Conditions: Bos taurus.
The next experiment deals with HeLa. Kind of experiment: Cytotoxicity against human HeLa cells at 2 and 5 uM after 15 days by MTT assay. A general note: Formazan colour is commonly taken as a measure of viable cells.
Experiment [10] can be described thus: Displacement of thiazole orange from human Hum21 [5'-G3(T2AG3)3-3'] G-quadruplex DNA in presence of 10 mM pH 7.4 Tris-Hcl buffer containing 0.1 mM EDTA and […] by fluorescent intercalator displacement assay.
The nature of experiment [11]: Displacement of thiazole orange from telomeric duplex DNA (unknown origin) in presence of 10 mM pH 7.4 Tris-Hcl buffer containing 0.1 mM EDTA and […] by fluorescent intercalator displacement assay.
Experiment [12] can be described thus: Binding affinity to human Hum21 [5'-G3(T2AG3)3-3'] G-quadruplex DNA at 0.4 uM in 10 mM pH 7.4 Tris-Hcl buffer containing 0.1 mM EDTA and […] by fluorescence spectroscopy.
Experiment [13] can be described thus: Binding affinity to human Hum21 [5'-G3(T2AG3)3-3'] G-quadruplex DNA at 5 uM in 10 mM pH 7.4 Tris-Hcl buffer containing 0.1 mM EDTA and 0.1 M KCl by UV-Vis absorption sperctrometry.
Experiment [14] relates to Calf thymus DNA. Kind of experiment: Binding affinity to calf thymus DNA in 10 mM pH 7.4 Tris-Hcl buffer containing 0.1 mM EDTA and 40 mM NaCl by fluorescence spectroscopy. The class given is nucleic-acid assay, Bos taurus. Put shortly: as §1
A further experiment has as its system HEK-293T. Kind of experiment: Cytotoxicity against transformed HEK293T cells at 2 and 5 uM after 15 days by MTT assay. The note with it: Homo sapiens.
The species named for experiment [15] is Homo sapiens. The experiment is described as follows: Binding affinity to human Hum21 [5'-G3(T2AG3)3-3'] G-quadruplex DNA assessed as change in melting temperature in 10 mM pH 7.4 Tris-Hcl buffer containing 0.1 mM EDTA and […] measured after 12 hrs by UV-Vis absorption sperctrometry (reference value: 7 to 13 degC).
For experiment [16], the target named is T1, Telomerase reverse transcriptase. The experiment is described as follows: Total inhibition of telomerase isolated form human A549 cells by TRAP-LIG assay.

Activity calls are given as the source filed them. The rule behind the calls is not given here.

Data on two compounds can be found in ChEMBL document CHEMBL3351262, “Design and synthesis of new benzimidazole-carbazole conjugates for the stabilization of human telomeric DNA, telomerase inhibition, and their selective action on cancer cells” (J Med Chem, 2014).

Usually Kd stands for the equilibrium constant for the complex coming apart. By IC50 is commonly meant the point on the concentration scale where inhibition reaches its midpoint. Low values mean inhibition by little substance, high ones a need for much substance. By ΔTm is commonly meant the change in melting temperature against a reference sample.

T1 sequence (O14746 whole entry): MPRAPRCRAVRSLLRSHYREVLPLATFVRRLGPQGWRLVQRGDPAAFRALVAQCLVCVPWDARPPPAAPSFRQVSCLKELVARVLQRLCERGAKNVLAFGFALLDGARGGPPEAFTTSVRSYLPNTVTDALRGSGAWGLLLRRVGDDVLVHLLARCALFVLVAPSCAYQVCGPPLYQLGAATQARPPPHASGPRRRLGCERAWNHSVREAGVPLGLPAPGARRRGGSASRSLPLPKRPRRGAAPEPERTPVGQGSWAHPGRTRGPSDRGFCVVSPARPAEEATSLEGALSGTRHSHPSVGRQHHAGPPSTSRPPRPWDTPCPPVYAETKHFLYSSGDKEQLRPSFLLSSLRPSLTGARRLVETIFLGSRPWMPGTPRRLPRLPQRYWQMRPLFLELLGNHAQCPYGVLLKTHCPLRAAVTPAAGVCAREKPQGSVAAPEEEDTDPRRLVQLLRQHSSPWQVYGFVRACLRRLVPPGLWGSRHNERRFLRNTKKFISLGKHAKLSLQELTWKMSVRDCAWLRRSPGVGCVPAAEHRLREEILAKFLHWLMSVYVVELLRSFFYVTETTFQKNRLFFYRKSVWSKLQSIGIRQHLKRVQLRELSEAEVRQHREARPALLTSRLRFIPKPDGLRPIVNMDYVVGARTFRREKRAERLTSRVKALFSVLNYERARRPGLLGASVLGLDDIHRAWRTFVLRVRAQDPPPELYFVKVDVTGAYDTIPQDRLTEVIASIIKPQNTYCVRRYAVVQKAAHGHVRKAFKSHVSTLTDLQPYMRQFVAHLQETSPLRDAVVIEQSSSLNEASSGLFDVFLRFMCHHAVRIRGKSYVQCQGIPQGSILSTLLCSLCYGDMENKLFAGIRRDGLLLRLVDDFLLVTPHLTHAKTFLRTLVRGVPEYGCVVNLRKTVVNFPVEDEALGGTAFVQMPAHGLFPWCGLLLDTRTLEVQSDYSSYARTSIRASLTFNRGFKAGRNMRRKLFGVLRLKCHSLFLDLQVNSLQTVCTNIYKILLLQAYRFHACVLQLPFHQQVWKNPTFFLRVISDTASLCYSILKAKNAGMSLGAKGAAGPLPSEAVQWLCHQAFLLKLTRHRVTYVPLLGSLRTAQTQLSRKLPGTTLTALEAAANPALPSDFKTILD

In the case of `CN1CCN(CCCCn2c3ccc(-c4nc5cc(-c6nc7cc(N8CCN(C)CC8)ccc7[nH]6)ccc5[nH]4)cc3c3cc(-c4nc5cc(-c6nc7cc(N8CCN(C)CC8)ccc7[nH]6)ccc5[nH]4)ccc32)CC1`, the result with Calf thymus DNA [1] was inactive. In addition, the Kd in experiment [2] came to 380 nM; in [8], 180 nM; in experiment [12] it was 150 nM; in experiment [13] it was 230 nM; in the experiment on Calf thymus DNA [14], 89000 nM. Also, the outcome in the experiment listed under Homo sapiens [3] and in the experiment with Calf thymus DNA [9] was Active. Also, the DC50 entry in experiment [4] is “Not Active”; in experiment [10], 1360 nM; in experiment [11], “Not Active”. Moreover, the Ratio in experiment [5] was found to be 234. Moreover, the IC50 in experiment [6] was determined as 1800 nM. Also, the ΔTm in the experiment filed under Homo sapiens [7] and in the experiment filed under Homo sapiens [15] was 10 °C throughout. The inhibition result in the experiment on HeLa and with HEK-293T was “Active” each time. Also, the concentration giving total telomerase inhibition in experiment [16] stood at 3 µM.

For `CN1CCN(CCCCn2c3ccc(-c4nc5cc(N6CCOCC6)ccc5[nH]4)cc3c3cc(-c4nc5cc(N6CCOCC6)ccc5[nH]4)ccc32)CC1`, the result with Calf thymus DNA [1] and in the experiment on Calf thymus DNA [9] was inactive. The Kd is 480 nM in experiment [2], 190 nM in [8], 330 nM in experiment [13] and 312000 nM in the experiment on Calf thymus DNA [14]. Besides, the result in the experiment listed under Homo sapiens [3] was Active. The values for the DC50 entry in [4], in [10] and in experiment [11] were “Not Active”, 1010 nM and “Not Active”, respectively. Besides, the Ratio in experiment [5] is 650. The IC50 in experiment [6] was 1600 nM. Also, the shift in melting temperature (ΔTm) was 8 °C in the experiment filed under Homo sapiens [7] and 7 °C in the experiment filed under Homo sapiens [15]. Moreover, the inhibition result in the experiment with HeLa and in the experiment with HEK-293T was “Active” each time. Moreover, in [16], the concentration giving total telomerase inhibition turned out to be 3 µM.
